Legend:
[1] = Drug metabolism in human liver S9 fraction assessed as glucuronidation in presence of PAPS and UDPGA incubated for 20 mins; type: ADME, subcellular; details: read-out: Drug metabolism
[2] = Inhibition of PDE4 in PBMC (unknown origin) assessed as reduction in LPS-induced TNFalpha production incubated for 24 hrs by ELISA; details: Homo sapiens
[3] = Drug metabolism in human liver S9 fraction assessed as sulfonation in presence of PAPS and UDPGA incubated for 20 mins; type: ADME, subcellular; details: read-out: Drug metabolism
[4] = Inhibition of PDE4 in human whole blood assessed as reduction in LPS-induced TNFalpha production incubated for 24 hrs by ELISA; type: tissue-based
How it was run: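 Human whole blood was preincubated with LPS (final 1 μg/mL) for 10 min at 37 °C with rocking. 200 μL was added to wells holding increasing inhibitor concentrations in 100% DMSO. Plates were incubated 24 h at 37 °C under agitation, then placed on ice, diluted with PBS and centrifuged at 800g, 4 °C, for 15 min before TNF-α measurement.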

[5] = biological target: Adenosine receptor A2a (Homo sapiens, UniProt P29274); assay: Antagonist activity at adenosine A2a receptor (unknown origin)
[6] = test system: Rattus norvegicus; assay: Anti-inflammatory activity in Sprague-Dawley rat assessed as inhibition of LPS-induced neutrophilia at 1000 ug/kg, it administered as suspension with Penn-Century micro-sprayer aerosolizer dosed 18 hrs before LPS challenge and measured 22 hrs post dose; type: functional; details: inhaled or nasal
How it was run: (§1)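 Suspensions in PBS/0.2% Tween 80 were homogenized, with lower doses made by 1:10 dilutions. 0.2 mL was given intratracheally by MicroSprayer to isoflurane-anesthetized fasted male Sprague-Dawley rats (230–280 g). At 1 or 18 h, rats received nebulized LPS (30 mL of a 1:100 PBS dilution of 100 mg/10 mL stock) over 40 min. Four hours later, BAL neutrophils were counted by flow cytometry.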

[7] = biological target: T1, Adenosine receptor A1 (Homo sapiens, UniProt P30542); assay: Antagonist activity at adenosine A1 receptor (unknown origin)
T1 sequence (P30542 whole entry): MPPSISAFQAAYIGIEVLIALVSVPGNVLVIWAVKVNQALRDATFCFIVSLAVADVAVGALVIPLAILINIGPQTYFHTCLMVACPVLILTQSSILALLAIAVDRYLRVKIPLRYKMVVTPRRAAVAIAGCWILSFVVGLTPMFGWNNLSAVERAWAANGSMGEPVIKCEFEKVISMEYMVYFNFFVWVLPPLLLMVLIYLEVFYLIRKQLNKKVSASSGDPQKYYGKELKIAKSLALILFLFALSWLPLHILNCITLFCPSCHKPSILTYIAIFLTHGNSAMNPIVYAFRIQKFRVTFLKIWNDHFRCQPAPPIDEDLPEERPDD

[8] = test system: Rattus norvegicus; assay: Anti-inflammatory activity in Sprague-Dawley rat assessed as inhibition of LPS-induced neutrophilia at 1000 ug/kg, it administered as suspension with Penn-Century micro-sprayer aerosolizer dosed 1 hrs before LPS challenge and measured 5 hrs post dose; type: functional; details: inhaled or nasal; how it was run: as §1
[9] = biological target: T2, Adenosine receptor A2b (Homo sapiens, UniProt P29275); assay: Antagonist activity at adenosine A2b receptor (unknown origin)
T2 sequence (P29275 whole entry): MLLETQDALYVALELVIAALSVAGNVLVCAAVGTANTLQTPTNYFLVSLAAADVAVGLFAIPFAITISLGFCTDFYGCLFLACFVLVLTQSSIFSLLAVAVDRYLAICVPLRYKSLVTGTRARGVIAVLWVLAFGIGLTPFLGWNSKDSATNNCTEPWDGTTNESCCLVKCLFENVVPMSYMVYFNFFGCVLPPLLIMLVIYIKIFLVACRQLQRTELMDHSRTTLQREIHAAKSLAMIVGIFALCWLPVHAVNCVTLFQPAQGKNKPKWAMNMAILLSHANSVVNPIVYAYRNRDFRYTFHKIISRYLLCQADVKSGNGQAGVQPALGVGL

[10] = test system: Rattus norvegicus; assay: Anti-inflammatory activity in Sprague-Dawley rat assessed as inhibition of LPS-induced neutrophilia at 10 ug/kg, it administered as dry powder with lactose carrier through Penn-Century insufflator dosed 1 hrs before LPS challenge and measured 5 hrs post dose; type: functional
How it was run: (§2)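 Compounds were micronized, comixed with lactose, and 5 mg of the mixture was insufflated intratracheally into isoflurane-anesthetized fasted male Sprague-Dawley rats (230–280 g). LPS aerosol (30 mL of a 1:100 PBS dilution of 100 mg/10 mL stock) was nebulized for 40 min at 1 or 18 h post-dose. BAL was taken 4 h later and neutrophils counted by flow cytometry. Controls: lactose alone, lactose+LPS, fluticasone (10% in lactose).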

[11] = test system: Rattus norvegicus; assay: Anti-inflammatory activity in Sprague-Dawley rat assessed as inhibition of LPS-induced neutrophilia at 10 to 1000 ug/kg, it administered as suspension with Penn-Century micro-sprayer aerosolizer dosed 1 hrs before LPS challenge and measured 5 hrs post dose; type: functional; details: inhaled or nasal; how it was run: as §1
[12] = test system: Rattus norvegicus; assay: Anti-inflammatory activity in Sprague-Dawley rat assessed as inhibition of LPS-induced neutrophilia at 10 ug/kg, it administered as dry powder with lactose carrier through Penn-Century insufflator dosed 18 hrs before LPS challenge and measured 22 hrs post dose; type: functional; how it was run: as §2
[13] = test system: Rattus norvegicus; assay: Anti-inflammatory activity in Sprague-Dawley rat assessed as inhibition of LPS-induced neutrophilia at 100 ug/kg, it administered as suspension with Penn-Century micro-sprayer aerosolizer dosed 18 hrs before LPS challenge and measured 22 hrs post dose; type: functional; details: inhaled or nasal; how it was run: as §1
[14] = test system: Rattus norvegicus; assay: Anti-inflammatory activity in Sprague-Dawley rat assessed as inhibition of LPS-induced neutrophilia at 300 ug/kg, it administered as suspension with Penn-Century micro-sprayer aerosolizer dosed 18 hrs before LPS challenge and measured 22 hrs post dose; type: functional; details: inhaled or nasal; how it was run: as §1
[15] = test system: Rattus norvegicus; assay: Anti-inflammatory activity in Sprague-Dawley rat assessed as inhibition of LPS-induced neutrophilia at 100 ug/kg, it administered as dry powder with lactose carrier through Penn-Century insufflator dosed 1 hrs before LPS challenge and measured 5 hrs post dose; type: functional; how it was run: as §2
[16] = test system: Rattus norvegicus; assay: Anti-inflammatory activity in Sprague-Dawley rat assessed as inhibition of LPS-induced neutrophilia at 100 ug/kg, it administered as dry powder with lactose carrier through Penn-Century insufflator dosed 18 hrs before LPS challenge and measured 22 hrs post dose; type: functional; how it was run: as §2
[17] = test system: Rattus norvegicus; assay: Anti-inflammatory activity in Sprague-Dawley rat assessed as inhibition of LPS-induced neutrophilia at 10 ug/kg, it administered as suspension with Penn-Century micro-sprayer aerosolizer dosed 1 hrs before LPS challenge and measured 5 hrs post dose; type: functional; details: inhaled or nasal; how it was run: as §1
[18] = test system: Rattus norvegicus; assay: Anti-inflammatory activity in Sprague-Dawley rat assessed as inhibition of LPS-induced neutrophilia at 30 ug/kg, it administered as suspension with Penn-Century micro-sprayer aerosolizer dosed 18 hrs before LPS challenge and measured 22 hrs post dose; type: functional; details: inhaled or nasal; how it was run: as §1
[19] = test system: Rattus norvegicus; assay: Anti-inflammatory activity in Sprague-Dawley rat assessed as inhibition of LPS-induced neutrophilia at 100 ug/kg, it administered as suspension with Penn-Century micro-sprayer aerosolizer dosed 1 hrs before LPS challenge and measured 5 hrs post dose; type: functional; details: inhaled or nasal; how it was run: as §1
[20] = Basicity constant, pKB of the compound; type: physicochemical

Chain of Adenosine receptor A2a (P29274 whole entry): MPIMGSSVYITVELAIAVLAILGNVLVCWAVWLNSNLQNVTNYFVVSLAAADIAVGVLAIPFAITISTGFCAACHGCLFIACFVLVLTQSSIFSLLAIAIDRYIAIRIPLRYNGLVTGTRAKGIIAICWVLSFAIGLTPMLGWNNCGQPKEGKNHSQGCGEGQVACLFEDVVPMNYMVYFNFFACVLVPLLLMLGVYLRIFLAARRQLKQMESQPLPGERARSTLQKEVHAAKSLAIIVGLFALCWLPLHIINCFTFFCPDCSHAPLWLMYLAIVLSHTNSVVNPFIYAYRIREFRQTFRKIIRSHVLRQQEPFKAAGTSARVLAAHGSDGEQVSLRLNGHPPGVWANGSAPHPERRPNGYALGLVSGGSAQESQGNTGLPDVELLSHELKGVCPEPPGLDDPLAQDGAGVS

| Structure (SMILES) | metabolised at 20 min [1] [%] | IC50 [2] [nM] | metabolised at 20 min [3] [%] | IC50 [4] [nM] | IC50 [5] [nM] | inhibition in vivo at 1 mg/kg [6] [%] | IC50 [7] [nM] | inhibition in vivo at 1 mg/kg [8] [%] | IC50 [9] [nM] | inhibition in vivo at 0.01 mg/kg [10] [%] | ED50 [11] [mg/kg] | inhibition in vivo at 0.01 mg/kg [12] [%] | inhibition in vivo at 0.1 mg/kg [13] [%] | inhibition in vivo at 0.3 mg/kg [14] [%] | inhibition in vivo at 0.1 mg/kg [15] [%] | inhibition in vivo at 0.1 mg/kg [16] [%] | inhibition in vivo at 0.01 mg/kg [17] [%] | inhibition in vivo at 0.03 mg/kg [18] [%] | inhibition in vivo at 0.1 mg/kg [19] [%] | pKb [20] |
| --- | --- | --- | --- | --- | --- | --- | --- | --- | --- | --- | --- | --- | --- | --- | --- | --- | --- | --- | --- | --- |
| CCn1nc(-c2cccc(-c3ccc(O)cc3)c2)cc(NC(=O)Nc2c(Cl)cncc2Cl)c1=O | 2 | 0.9 | 0.3 | 117 | – | – | – | – | – | – | – | – | – | – | – | – | – | – | – | – |
| CCn1nc(-c2cccc(-c3cncc(O)c3)c2)cc(NC(=O)Nc2c(Cl)cncc2Cl)c1=O | 36 | 0.29 | 16 | 64 | 333 | 23 | 11 | 58 | 111 | – | – | – | – | – | – | – | – | – | – | – |
| CCn1nc(-c2cccc(-c3ccc(CC(=O)NCCN4CCCCC4)cc3)c2)cc(NC(=O)Nc2c(Cl)cncc2Cl)c1=O | – | 0.52 | – | 374 | 105 | – | 31 | – | 90 | 48 | 0.089 | 42 | 48 | 47 | 42 | 39 | – | – | – | – |
| CCn1nc(-c2cccc(-c3cc(C(=O)NCCCN(C)C)cc(C(=O)OC)c3)c2)cc(NC(=O)Nc2c(Cl)cncc2Cl)c1=O | – | 0.05 | – | – | > 1000 | – | 71 | – | > 1000 | – | – | – | – | 26 | – | – | 52 | 30 | 64 | – |
| CCn1nc(-c2cccc(-c3cccc(C(=O)NCCN4CCNCC4)c3)c2)cc(NC(=O)Nc2c(Cl)cncc2Cl)c1=O | – | 0.34 | – | 125 | 9 | – | 2 | – | – | – | – | – | 40 | – | – | – | – | – | 62 | 9.8 |
| CCn1nc(-c2cccc(-c3ccc(O)c(F)c3)c2)cc(NC(=O)Nc2c(Cl)cncc2Cl)c1=O | 6 | 2.4 | 3 | 93 | – | – | – | – | – | – | 0.342 | – | – | – | – | – | – | – | – | – |

Reference: ChEMBL document CHEMBL3862036, “Biphenyl Pyridazinone Derivatives as Inhaled PDE4 Inhibitors: Structural Biology and Structure-Activity Relationships” (J Med Chem, 2016)
